Screens from PubChem BioAssay.
Sampled rows, rich in hits. Any-hit rate of the full collection: about 2.2%.
NR2E3 ag-1: NR2E3 agonists in two-hybrid cells, primary screen, cell-based, luminescence, CHO-S, Gal4-NCOR/VP16-NR2E3; Photoreceptor-specific nuclear receptor (Homo sapiens), Q9Y5X4; luciferase; inhibition of corepressor binding, % at 3.98 µM; 360,000 tested, 0.35% active;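 active = inhibition above the mean of all tested compounds plus 3 SD, cut at about 70% in these data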;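 note: 0% = DMSO with NR2E3 transfected cells and 100% = cells lacking NR2E3 construct; higher means lower luciferase signal from less NR2E3 corepressor binding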
Target sequence (Q9Y5X4 whole entry, looked up, the tested form may be a part): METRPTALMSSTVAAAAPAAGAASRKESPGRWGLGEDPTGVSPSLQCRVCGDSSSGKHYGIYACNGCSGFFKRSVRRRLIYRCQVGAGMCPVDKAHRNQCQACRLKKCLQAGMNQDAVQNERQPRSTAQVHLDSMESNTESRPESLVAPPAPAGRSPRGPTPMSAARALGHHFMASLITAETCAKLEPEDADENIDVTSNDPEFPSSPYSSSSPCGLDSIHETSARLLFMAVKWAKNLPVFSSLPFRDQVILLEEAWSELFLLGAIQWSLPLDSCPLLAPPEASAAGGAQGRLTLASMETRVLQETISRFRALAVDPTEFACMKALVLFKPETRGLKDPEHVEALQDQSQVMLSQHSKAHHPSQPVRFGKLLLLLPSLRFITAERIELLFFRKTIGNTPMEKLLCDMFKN
697 NFkB inh: inhibitors of PMA/ionomycin-induced NF-kB reporter, 697 cells, primary screen, B-cell NF-kB inhibitor project, cell-based, luminescence, uHTS | inhibition, % at 4 µM | 697 B-cell NF-kB luciferase reporter, 16 h | 330,000 tested, 0.33% active; in the data active = inhibition above about 35%
miR-122 sensor: miR-122 Renilla sensor signal increase in Huh7, primary screen, miR-122 inhibitor project, cell-based, single point, plate reader; 340,000 tested, 0.3% active; Huh7 miR-122 Renilla luciferase sensor, 48 h; neutral wells = 0, positive control = 100; activation (reporter increase), % at 12.5 µM;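 active = mean replicate activation score at least 90 and every replicate individually at or above 90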;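 note: higher luciferase means less miR-122 activity so hits act as miR-122 inhibitors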
Jurkat NFkB inh: inhibitors of induced NF-kB luciferase reporter, primary screen, TCR NF-kB activation inhibitor project, cell-based, luminescence, uHTS; Jurkat, PMA/ionomycin-induced NF-kB luciferase reporter; inhibition, % at 4 µM; 330,000 tested, 0.53% active; AID 435003, 2010; in the data active = inhibition above about 50%
FGF22 binding: binders of human FGF22 protein, primary screen, FGF22 synaptogenesis inhibitor project, biophysical, thermal shift, single point; activity (Tm shift, normalised), % at 9.99 µM; recombinant FGF22 thermal shift, SYPRO orange fluorescence; percent of sucrose octasulfate shift, DMSO zero; AID 651658, 2012; 340,000 tested, 1.5% active;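 active = mean Tm shift, scaled 0 neutral to 100 positive control, at about 1.3% or above, every replicate too, limit read from the data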
Target sequence (Q9HCT0 whole entry, looked up): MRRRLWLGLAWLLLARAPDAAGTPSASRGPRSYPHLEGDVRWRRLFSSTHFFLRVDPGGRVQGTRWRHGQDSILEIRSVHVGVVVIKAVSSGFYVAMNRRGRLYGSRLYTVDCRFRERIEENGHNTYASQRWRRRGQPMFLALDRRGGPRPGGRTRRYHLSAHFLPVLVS
NR2E3 ag-2: inhibitors of NR2E3-RetCOR corepressor binding, primary screen, NR2E3 agonist project, biochemical, TR-FRET, GST-NR2E3, biotin-RetCOR; Photoreceptor-specific nuclear receptor (Homo sapiens), Q9Y5X4; 1536-well; inhibition of corepressor binding, % at 4.78 µM; 320,000 tested, 0.12% active; AID 2300, 2010;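 active = percent inhibition above the cutoff of mean plus 3 SD of all tested compounds, set per screening campaign, cut at about 20% in these data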;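 note: 0% = DMSO wells and 100% = biotin wells as full block of FRET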
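Format: 1536-well format; test system: GST-NR2E3 and biotin-RetCOR proteins; read-out basis: percent inhibition of TR-FRET ratio; timing: 5 h incubation at 4 °C; detection: time-resolved FRET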
The depositor's hits bear a star; x = not tested or not shown; [ ] = remark or other dose.

SMILES	NR2E3 ag-1	697 NFkB inh	miR-122 sensor	Jurkat NFkB inh	FGF22 binding	NR2E3 ag-2
N#CCC(=O)c1ccccc1Oc1ccc(Cl)cc1	-14	-3	x	-2	44*	-1
COc1ccccc1CNC(=O)C[C@@H]1CC[C@@H](NC(C)=O)[C@@H](CO)O1	x	x	x	x	0	x
COc1ccc(NS(=O)(=O)c2ccc3ccccc3c2)c2ncccc12	33	5	104*	19	0	1
CC1CCCN(C(=O)Cn2nnc(-c3cccnc3)n2)C1 (configuration not stated)	9	-16	91*	-15	x	-4
O=C(Cn1ccc(=O)[nH]c1=O)Nc1ccc(O)c([N+](=O)[O-])c1	-4	x	-3	x	43*	x
COc1ccccc1C(=O)Nc1ccc2c(c1)C(=O)N(C)[C@H]1CC[C@H](CC(=O)NCCc3ccncc3)O[C@H]1CO2	x	x	x	x	0	x
CS(=O)(=O)NN1C(=O)c2ccccc2NC12CCCC2	4	17	-6	15	43*	10
C[C@H](CO)N1C[C@H](C)[C@@H](CN(C)Cc2ccccn2)Oc2ncc(C#Cc3ccc(F)cc3)cc2C1=O	x	x	-9[16.7 µM]	x	0	x
CN1C(=O)c2cc(NC(=O)Cc3cccs3)ccc2OC[C@@H]2O[C@H](CC(=O)NCC3CCCCC3)CC[C@@H]21	x	x	154*[16.7 µM]	x	-1	x
Cc1cccc(NC(=S)NC(=O)/C=C/c2ccco2)c1	-70	-10	9	24	1.4*	-2
O=C(C[C@H]1C=C[C@@H](NC(=O)c2ccncc2)[C@H](CO)O1)NCCc1ccncc1	x	x	x	x	1	x
Cc1cc(NC(=O)COc2ccccc2C)no1	-54	1	x	-42	44*	3
Cc1cc2oc3ccc(NCCCN4CCOCC4)cc3c(=O)c2cc1C	-8	-78	x	-94	0	-4
C[C@@H]1CN([C@H](C)CO)C(=O)c2cc(NC(=O)NC3CCCCC3)ccc2O[C@@H](C)CCCCO[C@@H]1CN(C)C(=O)Nc1ccccc1	x	x	8[16.7 µM]	x	x	x
O=C(NCCOc1nc(N2CCCCC2)nc(N2CCOCC2)n1)Nc1ccccc1	4	21	9	-11	x	-2
COC(=O)c1sccc1NC(=S)Nc1ccc(F)cc1	-12	-22	147*	13	x	2
COCC(=O)N(C)C[C@H]1Oc2cc(C#C[C@@H](C)O)ccc2S(=O)(=O)N([C@@H](C)CO)C[C@H]1C	x	x	-16[16.7 µM]	x	0	x
CCCc1cc(=O)n2[nH]c(C)nc2n1	0	14	3	-3	x	1
C[C@@H]1CCCCO[C@H](CN(C)C(=O)Nc2cccc3ccccc23)[C@@H](C)CN([C@H](C)CO)C(=O)c2cc(NC(=O)CCCCCC(=O)Nc3ccccc3N)ccc2O1	x	x	4[16.7 µM]	x	0	x
CC(=O)Nc1ccc(S(=O)(=O)Nc2nc3cc4c(cc3nc2Cl)OCCO4)cc1	-23	0	-6	6	0	19
c1cncc(CNc2ccc3c(c2)OCO3)c1	-16	-3	-4	-8	x	0
COc1cc(CNCCCN2CCOCC2)ccc1OCC(=O)NC(C)(C)C	1	4	x	-4	44*	0
COc1ccc(-c2ccc(C(=O)O)c(=O)[nH]2)cc1	-24	9	1	0	44*	2
Cc1ccc(S(=O)(=O)Nc2ccc3c(c2)CC(=O)N([C@H](C)CO)C[C@@H](C)[C@@H](CN(C)Cc2ccncc2)O3)cc1	x	x	-2[16.7 µM]	x	0	x
Cc1ccc(-n2c(O)c(C=Nc3ccccc3-c3n[nH]c(=S)[nH]c3=O)c3ccccc3c2=O)cc1C	-10	28	-8	10	0	x
SMILES	NR2E3 ag-1	697 NFkB inh	miR-122 sensor	Jurkat NFkB inh	FGF22 binding	NR2E3 ag-2
Cc1ccc(C(=O)Nc2c(C)n(C)n(-c3ccccc3)c2=O)cc1	-7	22	x	8	44*	3
CC(C)(C)c1ccc(-c2nc3[nH]c(=O)cc(NC(=O)c4ccco4)n3n2)cc1	0	-161	3	-20	14*	-2
Cc1ccc(-c2nc(C)c(C(=O)O)s2)cc1	-130	-110	x	-10	43*	7
CC1(C)Cc2ccccc2C(/C(=N\Nc2cccc(Cl)c2)C(N)=O)=N1	-3	-17	x	8	x	-2
Cc1nc(SCCOc2ccccc2)[nH]c(=O)c1Cc1ccccc1	1	-10	x	9	43*	7
COc1ccc(NC(=O)/C(Cl)=C(/Cl)S(=O)(=O)Cc2ccc(C)cc2)cn1	86*	x	-17	x	x	x
Cc1cccc(N=N/C(=C\O)C(=O)c2ccc(Br)cc2)c1	-16	2	3	-22	0	2
CCCNC(=O)N[C@H]1CC[C@@H](CC(=O)N2CCN(C)CC2)O[C@@H]1CO	x	x	x	x	0	x
O=C(N/N=C/c1ccc(F)cc1)c1cccc(NC(=O)c2ccc(F)cc2)c1	-79	-89	x	-36	0	1
O=C(Nc1cccc(C(F)(F)F)c1)c1ccc(-n2cncn2)nc1	5	0	x	17	43*	3
CCOC(=O)c1ccc(NC(=O)c2cc3c(s2)CCC3)cc1	-45	-50	x	-10	45*	7
Nc1n[nH]c2cc(=O)n(-c3cccc(C(F)(F)F)c3)nc12	-11	24	-16	7	43*	-1
CN1CCc2c1nc1ccccc1c2N=C1CCCN1Cc1ccccc1	32	-41	x	-7	43*	4
COc1ccc2ccccc2c1/C=N/Nc1ccc(Cl)c(C(=O)O)c1	-81	9	x	18	0	-1
O=C(COC(=O)C1CC(=O)N(Cc2ccccc2)C1)Nc1cccc([N+](=O)[O-])c1 (configuration not stated)	-12	9	-1	-20	0	x
O=C(/C=C/c1ccccc1O)c1ccco1	-7	5	8	-8	0	-1
O=C(O)C1C2CCC1C(O)C2 (configuration not stated)	13	x	x	x	43*	x
Nc1nc(Cl)nc(N(c2ccccc2)c2ccccc2)n1	7	10	x	-2	0	4
